Assay results: ChEMBL document CHEMBL6177914, “Human microbiome derived synthetic antimicrobial peptides with activity against Gram-negative, Gram-positive, and antibiotic resistant bacteria” (RSC Med Chem, 2025)
≈ marks a conversion by molar mass, not a printed value. Calls of active or inactive are those of the source. No cut-off for these calls is given here.

Assays:
[1] = tested on: Staphylococcus aureus; assay: Antibacterial activity against Staphylococcus aureus ATCC 25923 assessed as reduction in bacterial growth at MIC concentration measured after 24 hrs by time-kill kinetic analysis; type: functional, organism-based
How it was run: (§1)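 Samples (5 µL) taken at 0, 1, 2, 4, 6, 12, 18 and 24 h, tenfold diluted in 0.85% NaCl, and plated on TSA overnight at 37 °C for CFU counts. Two independent duplicates.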

[2] = tested on: Enterococcus faecium; assay: Antibacterial activity against vancomycin resistant Enterococcus faecium BAA 2317 assessed as inhibition of bacterial growth incubated for 24 hrs by absorbance based microplate reader analysis; type: functional
How it was run: (§2)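 Broth microdilution. A single colony was grown 24 h in its recommended broth, then diluted 1:10 000 in the same medium. Peptide serial dilutions were added from DMSO stock at 4 µL per 196 µL inoculated medium. Plates were incubated aerobically or anaerobically as each pathogen requires, at 37 °C for 24 h, and OD600 was read. MIC was the lowest concentration giving 100% growth inhibition. Duplicate wells; assay repeated five times independently.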

[3] = tested on: Staphylococcus aureus; assay: Antibacterial activity against methicillin resistant Staphylococcus aureus BAA 2313 assessed as inhibition of bacterial growth incubated for 24 hrs by absorbance based microplate reader analysis; type: functional
How it was run: as §2, with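 “read.” for “read. MIC was the lowest concentration giving 100% growth inhibition.”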

[4] = tested on: Staphylococcus aureus; assay: Antibacterial activity against Staphylococcus aureus ATCC 25923 assessed as reduction in surviving bacteria at MIC concentration measured after 12 hrs by time-kill kinetic analysis; type: functional; how it was run: as §1
[5] = tested on: Staphylococcus aureus; assay: Antibacterial activity against Staphylococcus aureus ATCC 25923 assessed as reduction in colony forming units at MIC concentration measured after 2 hrs by time-kill kinetic analysis; type: functional; how it was run: as §1
[6] = tested on: Staphylococcus aureus; assay: Antibacterial activity against Staphylococcus aureus ATCC 25923 assessed as inhibition of bacterial growth incubated for 24 hrs by absorbance based microplate reader analysis; type: functional; conditions: read-out: MIC100
How it was run: as §2, with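 “read.” for “read. MIC was the lowest concentration giving 100% growth inhibition.”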

[7] = tested on: Staphylococcus aureus; assay: Bactericidal activity against methicillin resistant Staphylococcus aureus BAA 2313 assessed as inhibition of bacterial growth at MIC concentration incubated for 48 hrs by broth microdilution assay; type: functional, organism-based
How it was run: (§3)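 Plates were incubated 48 h at 37 °C and examined for colonies. A fidaxomicin-treated culture at 1 µM served as the control.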

[8] = tested on: Pseudomonas aeruginosa; assay: Antibacterial activity against Pseudomonas aeruginosa BAA 1744 assessed as inhibition of bacterial growth incubated for 24 hrs by absorbance based microplate reader analysis; type: functional; conditions: read-out: MIC100
How it was run: (§4)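 Broth microdilution. An overnight single-colony culture in recommended broth was diluted 1:10 000, and peptide serial dilutions in DMSO were added (4 µL into 196 µL). Plates incubated 24 h at 37 °C, aerobic or anaerobic as required, then OD600 read. Inhibition was calculated against pathogen-only and blank wells.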

[9] = tested on: Salmonella enterica; assay: Antibacterial activity against Salmonella enterica ATCC 13314 assessed as inhibition of bacterial growth incubated for 24 hrs by absorbance based microplate reader analysis; type: functional; how it was run: as §4
[10] = tested on: Enterococcus faecium; assay: Bactericidal activity against vancomycin resistant Enterococcus faecium BAA 2317 assessed as inhibition of bacterial growth at MIC concentration incubated for 48 hrs by broth microdilution assay; type: functional, organism-based; how it was run: as §3
[11] = tested on: Caco-2; assay: Anti-inflammatory activity in human Caco-2 cells infected with Clostridium difficile ATCC 43602 assessed as reduction in TNFalpha level at MIC concentration by ELISA relative to control; type: functional; parameters: scale not given: the % may be the effect or the level left
How it was run: (§5)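 Caco-2 cells grown in DMEM + 10% FBS, 37 °C, 5% CO2, to 90% confluence, then seeded 30 000 cells/well and held 24 h. C. difficile was grown overnight anaerobically in meat broth, washed in PBS, and 1 µL of 0.5 OD600 culture added per 300 µL medium. […] Cytokine in supernatant measured by ELISA; three independent replicates.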

[12] = tested on: Clostridioides difficile; assay: Bactericidal activity against Clostridium difficile ATCC 43602 assessed as inhibition of bacterial growth at MIC concentration incubated for 48 hrs by broth microdilution assay; type: functional, organism-based
How it was run: (§6)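 From broth-microdilution wells showing no growth, 10 µL was spotted onto agar and incubated 48 h at 37 °C. Plates were inspected for colonies. Fidaxomicin at 1 µM served as control.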

[13] = Retention time of compound by RP-HPLC analysis; type: physicochemical
How it was run: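 Analytical reversed-phase HPLC.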

[14] = tested on: Staphylococcus aureus; assay: Induction of morphological changes in Staphylococcus aureus ATCC 25923 assessed as detachment of pieces from cell wall at MIC concentration by transmission electron microscopic analysis; type: functional, organism-based
How it was run: (§7)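 Cells were pelleted at 4 °C, washed in 0.1 M PBS pH 7.2, and fixed overnight (4% formaldehyde, 1.25% glutaraldehyde, ruthenium red). Post-fixed in 1% OsO4, dehydrated through ethanol, embedded in epoxy resin and imaged by TEM.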

[15] = tested on: Staphylococcus aureus; assay: Induction of morphological changes in Staphylococcus aureus ATCC 25923 assessed as leakage of intracellular content at MIC concentration by transmission electron microscopic analysis; type: functional, organism-based; how it was run: as §7
[16] = tested on: Staphylococcus aureus; assay: Induction of morphological changes in Staphylococcus aureus ATCC 25923 assessed as cell wall lysis at MIC concentration by transmission electron microscopic analysis; type: functional, organism-based; how it was run: as §7
[17] = tested on: Listeria monocytogenes; assay: Bactericidal activity against Listeria monocytogenes ATCC 15313 assessed as inhibition of bacterial growth at MIC concentration incubated for 48 hrs by broth microdilution assay; type: functional, organism-based; how it was run: as §6
[18] = tested on: Clostridioides difficile; assay: Antibacterial activity against Clostridium difficile ATCC 43602 assessed as inhibition of bacterial growth incubated for 24 hrs by absorbance based microplate reader analysis; type: functional; conditions: read-out: MIC100
[19] = tested on: Staphylococcus aureus; assay: Bactericidal activity against Staphylococcus aureus ATCC 25923 assessed as inhibition of bacterial growth at MIC concentration incubated for 48 hrs by broth microdilution assay; type: functional, organism-based; how it was run: as §6
[20] = tested on: Escherichia coli; assay: Bactericidal activity against Escherichia coli ATCC 33694 assessed as inhibition of bacterial growth at MIC concentration incubated for 48 hrs by broth microdilution assay; type: functional, organism-based; how it was run: as §6
[21] = tested on: Pseudomonas aeruginosa; assay: Bactericidal activity against Pseudomonas aeruginosa BAA 1744 assessed as inhibition of bacterial growth at MIC concentration incubated for 48 hrs by broth microdilution assay; type: functional, organism-based; how it was run: as §6
[22] = tested on: Staphylococcus aureus; assay: Induction of morphological changes in Staphylococcus aureus ATCC 25923 assessed as fragmentation of intracellular content at MIC concentration by transmission electron microscopic analysis; type: functional, organism-based; how it was run: as §7
[23] = tested on: Salmonella enterica; assay: Bactericidal activity against Salmonella enterica ATCC 13314 assessed as inhibition of bacterial growth at MIC concentration incubated for 48 hrs by broth microdilution assay; type: functional, organism-based; how it was run: as §6
[24] = tested on: Staphylococcus aureus; assay: Induction of morphological changes in Staphylococcus aureus ATCC 25923 assessed as deformation of cells at MIC concentration by transmission electron microscopic analysis; type: functional, organism-based; how it was run: as §7
[25] = tested on: Staphylococcus aureus; assay: Induction of morphological changes in Staphylococcus aureus ATCC 25923 assessed as disintegration of cells at MIC concentration by transmission electron microscopic analysis; type: functional, organism-based; how it was run: as §7
[26] = tested on: Caco-2; assay: Anti-inflammatory activity in human Caco-2 cells infected with Clostridium difficile ATCC 43602 assessed as reduction in IL-8 level at MIC concentration by ELISA relative to control; type: functional; parameters: scale not given: the % may be the effect or the level left; how it was run: as §5

## CC1(C)S[C@@H]2[C@H](NC(=O)[C@H](N)c3ccc(O)cc3)C(=O)N2[C@H]1C(=O)O [AMOXICILLIN]
[1]
  Activity: Active
[2]; read-out: MIC100
  MIC: 35 µM (≈ 12.8 µg/mL)
[3]; read-out: MIC100
  MIC: 35 µM (≈ 12.8 µg/mL)
[4]
  Activity: 5 log10CFU/ml
[5]
  Activity: 4 log10CFU/ml
[6]
  MIC: 5 µM (≈ 1.83 µg/mL)

## H-LSKISGGIGPLVIPV-NH2
[7]
  Activity: Active
[8]
  MIC: 9.3 µM
[9]
  Activity: inactive
[10]
  Activity: Active
[11]
  Activity: 10%
[12]
  Activity: Active
[1]
  Activity: Active
[13]
  Retention_time: 14.51 min
[14]
  Activity: Active
[15]
  Activity: Active
[16]
  Activity: Active
[17]
  Activity: Active
[18]
  MIC: 0.9 µM
[19]
  Activity: Active
[20]
  Activity: Active
[21]
  Activity: Active
[22]
  Activity: Active
[23]
  Activity: Active
[24]
  Activity: Active
[25]
  Activity: Active
[4]
  Activity: 5 log10CFU/ml
[5]
  Activity: 2 log10CFU/ml

## H-SGGIGPLVIP-NH2
[7]
  Activity: Active
[26]
  Activity: 6%
[9]
  Activity: inactive
[10]
  Activity: Active
[12]
  Activity: Active
[13]
  Retention_time: 13.82 min
[2]
  Activity: inactive
[17]
  Activity: Active
[19]
  Activity: Active
[20]
  Activity: Active
[21]
  Activity: Active
[23]
  Activity: Active
[3]
  Activity: inactive
